From ChEMBL document CHEMBL1154787, “Enaminonitrile in heterocyclic synthesis: synthesis and antimicrobial evaluation of some new pyrazole, isoxazole and pyrimidine derivatives incorporating a benzothiazole moiety” (2009)
Converted amounts (≈) assume the structure as drawn.

Assays:
Assay type in all cases: functional
Pseudomonas aeruginosa [1] = experiment: Antibacterial activity against Pseudomonas aeruginosa after 24-48 hrs by microdilution susceptibility test
Summary of the method: (§1)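 MIC by twofold serial dilution in wells, tested only for compounds giving inhibition zones >10 mm; microbial suspensions at 10⁶ CFU/mL inoculated into wells, incubated at 36 °C for 24–48 h, then MIC read.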

Bacillus subtilis [2] = experiment: Antibacterial activity against Bacillus subtilis after 24-48 hrs by microdilution susceptibility test; summary of the method: as §1
Escherichia coli [3] = experiment: Antibacterial activity against Escherichia coli after 24-48 hrs by microdilution susceptibility test; summary of the method: as §1
Bacillus thuringiensis [4] = experiment: Antibacterial activity against Bacillus thuringiensis assessed as zone of inhibition diameter at 1 mg/mL after 24 hrs […]; conditions: read-out: DIZ
Summary of the method: (§2)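 Agar diffusion: 5 mm sterile filter-paper disks loaded with test compound in DMF (1 mg/mL) placed on agar seeded with the bacterium, in triplicate; DMF alone as control; incubated 37 °C for 24 h; mean inhibition-zone diameter recorded in mm.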

Bacillus thuringiensis [5] = experiment: Antibacterial activity against Bacillus thuringiensis after 24-48 hrs by microdilution susceptibility test; summary of the method: as §1
Escherichia coli [6] = experiment: Antibacterial activity against Escherichia coli assessed as zone of inhibition diameter at 1 mg/mL after 24 hrs […]; conditions: read-out: DIZ; summary of the method: as §2
Bacillus subtilis [7] = experiment: Antibacterial activity against Bacillus subtilis assessed as zone of inhibition diameter at 1 mg/mL after 24 hrs […]; conditions: read-out: DIZ; summary of the method: as §2
Pseudomonas aeruginosa [8] = experiment: Antibacterial activity against Pseudomonas aeruginosa assessed as zone of inhibition diameter at 1 mg/mL after 24 hrs […]; conditions: read-out: DIZ; summary of the method: as §2
Fusarium oxysporum [9] = experiment: Antifungal activity against Fusarium oxysporum after 24-48 hrs by microdilution susceptibility test; summary of the method: as §1
Botrytis fabae = experiment: Antifungal activity against Botrytis fabae after 24-48 hrs by microdilution susceptibility test; summary of the method: as §1
Fusarium oxysporum [10] = experiment: Antifungal activity against Fusarium oxysporum assessed as zone of inhibition diameter at 1 mg/mL after 48 hrs […]; conditions: read-out: DIZ
Summary of the method: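 Agar diffusion: 5 mm sterile filter-paper disks loaded with test compound in DMF (1 mg/mL) placed on agar seeded with the fungus, in triplicate; DMF alone as control; incubated at 37 °C for fungal plates; mean inhibition-zone diameter recorded in mm.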

Nc1oncc1C(=O)Nc1nc2ccccc2s1
MIC (Pseudomonas aeruginosa [1]): 50 µg/mL (≈ 192 µM)
MIC (Bacillus subtilis [2]): 50 µg/mL (≈ 192 µM)
MIC (Escherichia coli [3]): 50 µg/mL (≈ 192 µM)
zone of inhibition at 1000 µg/mL (Bacillus thuringiensis [4]): 25 mm
MIC (Bacillus thuringiensis [5]): 25 µg/mL (≈ 96.1 µM)
zone of inhibition at 1000 µg/mL (Escherichia coli [6]): 19 mm
zone of inhibition at 1000 µg/mL (Bacillus subtilis [7]): 19 mm
zone of inhibition at 1000 µg/mL (Pseudomonas aeruginosa [8]): 19 mm
MIC (Fusarium oxysporum [9]): 25 µg/mL (≈ 96.1 µM)
MIC (Botrytis fabae): 6.25 µg/mL (≈ 24 µM)
zone of inhibition at 1000 µg/mL (Fusarium oxysporum [10]): 25 mm

CN[C@@H]1[C@H](O[C@H]2[C@H](O[C@H]3[C@H](O)[C@@H](O)[C@H](N=C(N)N)[C@@H](O)[C@@H]3N=C(N)N)O[C@@H](C)[C@]2(O)C=O)O[C@@H](CO)[C@H](O)[C@H]1O [STREPTOMYCIN]
MIC (Pseudomonas aeruginosa [1]): 6.25 µg/mL (≈ 10.7 µM)
MIC (Bacillus subtilis [2]): 3.12 µg/mL (≈ 5.37 µM)
MIC (Escherichia coli [3]): 6.25 µg/mL (≈ 10.7 µM)
zone of inhibition at 1000 µg/mL (Bacillus thuringiensis [4]): 37 mm
MIC (Bacillus thuringiensis [5]): 6.25 µg/mL (≈ 10.7 µM)
zone of inhibition at 1000 µg/mL (Escherichia coli [6]): 37 mm
zone of inhibition at 1000 µg/mL (Bacillus subtilis [7]): 43 mm
zone of inhibition at 1000 µg/mL (Pseudomonas aeruginosa [8]): 37 mm

N=c1c(C(=O)Nc2nc3ccccc3s2)cnc2sccn12
MIC (Pseudomonas aeruginosa [1]): 6.25 µg/mL (≈ 19.1 µM)
MIC (Bacillus subtilis [2]): 12.5 µg/mL (≈ 38.2 µM)
MIC (Escherichia coli [3]): 25 µg/mL (≈ 76.4 µM)
zone of inhibition at 1000 µg/mL (Bacillus thuringiensis [4]): 25 mm
MIC (Bacillus thuringiensis [5]): 25 µg/mL (≈ 76.4 µM)
zone of inhibition at 1000 µg/mL (Escherichia coli [6]): 25 mm
zone of inhibition at 1000 µg/mL (Bacillus subtilis [7]): 31 mm
zone of inhibition at 1000 µg/mL (Pseudomonas aeruginosa [8]): 37 mm
MIC (Fusarium oxysporum [9]): 25 µg/mL (≈ 76.4 µM)
MIC (Botrytis fabae): 12.5 µg/mL (≈ 38.2 µM)
zone of inhibition at 1000 µg/mL (Fusarium oxysporum [10]): 25 mm

N=c1c(C(=O)Nc2nc3ccccc3s2)cnc2ccccn12
MIC (Pseudomonas aeruginosa [1]): 50 µg/mL (≈ 156 µM)
MIC (Bacillus subtilis [2]): 6.25 µg/mL (≈ 19.4 µM)
MIC (Escherichia coli [3]): 12.5 µg/mL (≈ 38.9 µM)
zone of inhibition at 1000 µg/mL (Bacillus thuringiensis [4]): 31 mm
MIC (Bacillus thuringiensis [5]): 12.5 µg/mL (≈ 38.9 µM)
zone of inhibition at 1000 µg/mL (Escherichia coli [6]): 31 mm
zone of inhibition at 1000 µg/mL (Bacillus subtilis [7]): 37 mm
zone of inhibition at 1000 µg/mL (Pseudomonas aeruginosa [8]): 19 mm
MIC (Fusarium oxysporum [9]): 25 µg/mL (≈ 77.8 µM)
MIC (Botrytis fabae): 6.25 µg/mL (≈ 19.4 µM)
zone of inhibition at 1000 µg/mL (Fusarium oxysporum [10]): 25 mm

Nc1c(C(=O)Nc2nc3ccccc3s2)cnn1-c1ccccc1
MIC (Pseudomonas aeruginosa [1]): 50 µg/mL (≈ 149 µM)
MIC (Bacillus subtilis [2]): 12.5 µg/mL (≈ 37.3 µM)
MIC (Escherichia coli [3]): 50 µg/mL (≈ 149 µM)
zone of inhibition at 1000 µg/mL (Bacillus thuringiensis [4]): 19 mm
MIC (Bacillus thuringiensis [5]): 50 µg/mL (≈ 149 µM)
zone of inhibition at 1000 µg/mL (Escherichia coli [6]): 19 mm
zone of inhibition at 1000 µg/mL (Bacillus subtilis [7]): 31 mm
zone of inhibition at 1000 µg/mL (Pseudomonas aeruginosa [8]): 19 mm
MIC (Fusarium oxysporum [9]): 50 µg/mL (≈ 149 µM)
MIC (Botrytis fabae): 12.5 µg/mL (≈ 37.3 µM)
zone of inhibition at 1000 µg/mL (Fusarium oxysporum [10]): 19 mm

O=C(N[C@H](CO)[C@H](O)c1ccc([N+](=O)[O-])cc1)C(Cl)Cl [CHLORAMPHENICOL]
MIC (Pseudomonas aeruginosa [1]): 6.25 µg/mL (≈ 19.3 µM)
MIC (Bacillus subtilis [2]): 6.25 µg/mL (≈ 19.3 µM)
MIC (Escherichia coli [3]): 6.25 µg/mL (≈ 19.3 µM)
zone of inhibition at 1000 µg/mL (Bacillus thuringiensis [4]): 37 mm
MIC (Bacillus thuringiensis [5]): 6.25 µg/mL (≈ 19.3 µM)
zone of inhibition at 1000 µg/mL (Escherichia coli [6]): 37 mm
zone of inhibition at 1000 µg/mL (Bacillus subtilis [7]): 37 mm
zone of inhibition at 1000 µg/mL (Pseudomonas aeruginosa [8]): 37 mm

Nc1ncc(C(=O)Nc2nc3ccccc3s2)c(N)n1
MIC (Pseudomonas aeruginosa [1]): 50 µg/mL (≈ 175 µM)
MIC (Bacillus subtilis [2]): 12.5 µg/mL (≈ 43.7 µM)
MIC (Escherichia coli [3]): 25 µg/mL (≈ 87.3 µM)
zone of inhibition at 1000 µg/mL (Bacillus thuringiensis [4]): 25 mm
MIC (Bacillus thuringiensis [5]): 25 µg/mL (≈ 87.3 µM)
zone of inhibition at 1000 µg/mL (Escherichia coli [6]): 25 mm
zone of inhibition at 1000 µg/mL (Bacillus subtilis [7]): 31 mm
zone of inhibition at 1000 µg/mL (Pseudomonas aeruginosa [8]): 19 mm
MIC (Fusarium oxysporum [9]): 6.25 µg/mL (≈ 21.8 µM)
MIC (Botrytis fabae): 3.12 µg/mL (≈ 10.9 µM)
zone of inhibition at 1000 µg/mL (Fusarium oxysporum [10]): 37 mm

Nc1c(C(=O)Nc2nc3ccccc3s2)cnc2nnnn12
MIC (Pseudomonas aeruginosa [1]): 50 µg/mL (≈ 160 µM)
MIC (Bacillus subtilis [2]): 3.12 µg/mL (≈ 10 µM)
MIC (Escherichia coli [3]): 50 µg/mL (≈ 160 µM)
zone of inhibition at 1000 µg/mL (Bacillus thuringiensis [4]): 31 mm
MIC (Bacillus thuringiensis [5]): 12.5 µg/mL (≈ 40 µM)
zone of inhibition at 1000 µg/mL (Escherichia coli [6]): 19 mm
zone of inhibition at 1000 µg/mL (Bacillus subtilis [7]): 43 mm
zone of inhibition at 1000 µg/mL (Pseudomonas aeruginosa [8]): 19 mm
MIC (Fusarium oxysporum [9]): 6.25 µg/mL (≈ 20 µM)
MIC (Botrytis fabae): 3.12 µg/mL (≈ 10 µM)
zone of inhibition at 1000 µg/mL (Fusarium oxysporum [10]): 37 mm
